Experimental data taken from PMC10739612 (ACS Chemical Neuroscience, 2023).

Legend:
[1] = tested on: i3Neurons stably expressing LC3-RFP-GFP; assay: LC3-RFP-GFP dual reporter live imaging in i3Neurons; format: cell-based, human
Procedure, shortened: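 iPSC-derived i3Neurons stably expressing LC3-RFP-GFP, DIV 10; 0.1% DMSO or test compound 15 μM for 72 h, or BafA1 100 nM for 24 h. Live Fast Airyscan at 37 °C; single mid-cell scan, 488/560 nm. GFP+RFP+ vesicles scored as autophagosomes, RFP-only as autolysosomes. Autolysosome size and intensity from red-channel particle analysis. Three experiments, 60–70 cells per treatment; mean ± SEM.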

[2] = tested on: HeLa cells expressing eGFP-LC3; assay: eGFP-LC3 puncta formation assay; format: cell-based
Procedure, shortened: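 HeLa stably expressing eGFP-LC3, 3000 cells/well (384-well), 24 h at 37 °C, then 4 h compound exposure. PFA fixation (12 min RT), Hoechst 2 μg/mL; imaged at 10× (DAPI/FITC). Screen hits: Z' >0.4, CV <20%, z-score >2.199 in two replicates. EC50 from 12-point doses (300–0.146 or 1000–0.488 μM by series), excluding concentrations with <40% viability; three experiments in duplicate, mean ± SEM.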

[3] = target: T1, Lamin A/C (Homo sapiens, UniProt P02545); assay: Pulldown validation and competition, immunoblot for Lamin A/C; format: binding; details: Biotin-RH1115 50 μM, HeLa lysate
T1 sequence (P02545 1-566 limits assumed): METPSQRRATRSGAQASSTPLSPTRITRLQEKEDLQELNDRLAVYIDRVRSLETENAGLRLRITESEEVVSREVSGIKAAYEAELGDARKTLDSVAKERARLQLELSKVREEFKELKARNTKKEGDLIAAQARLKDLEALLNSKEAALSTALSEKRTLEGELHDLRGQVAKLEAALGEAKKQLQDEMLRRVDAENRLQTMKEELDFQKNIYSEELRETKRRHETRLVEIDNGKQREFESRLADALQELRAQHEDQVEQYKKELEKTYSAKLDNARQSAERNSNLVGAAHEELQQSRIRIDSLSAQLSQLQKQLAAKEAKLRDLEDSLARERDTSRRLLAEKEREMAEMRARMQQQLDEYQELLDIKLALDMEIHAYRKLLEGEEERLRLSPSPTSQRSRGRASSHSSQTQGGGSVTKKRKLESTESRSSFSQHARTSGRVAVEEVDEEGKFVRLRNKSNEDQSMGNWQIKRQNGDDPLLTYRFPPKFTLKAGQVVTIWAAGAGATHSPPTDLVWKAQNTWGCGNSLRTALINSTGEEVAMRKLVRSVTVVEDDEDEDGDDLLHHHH
Procedure, shortened: (§1)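 HeLa grown 3 days to confluency; lysate cleared 18,000g, 30 min, 4 °C; protein by BCA. Streptavidin magnetic beads preloaded 2 h at 4 °C with biotinylated probe (50 μM) or biotin acid (50 μM). 500 μg lysate added (200 μL), 16 h; beads washed with PBS, eluted in 1× SDS loading buffer, immunoblotted. Competition: free test compound 100 μM added with lysate, 16 h, 4 °C.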

[4] = target: T2, LAMP1 (Homo sapiens, UniProt P11279); assay: Pulldown validation and competition, immunoblot for LAMP1; format: binding; details: Biotin-RH1115 50 μM, HeLa lysate
T2 sequence (P11279 29-417): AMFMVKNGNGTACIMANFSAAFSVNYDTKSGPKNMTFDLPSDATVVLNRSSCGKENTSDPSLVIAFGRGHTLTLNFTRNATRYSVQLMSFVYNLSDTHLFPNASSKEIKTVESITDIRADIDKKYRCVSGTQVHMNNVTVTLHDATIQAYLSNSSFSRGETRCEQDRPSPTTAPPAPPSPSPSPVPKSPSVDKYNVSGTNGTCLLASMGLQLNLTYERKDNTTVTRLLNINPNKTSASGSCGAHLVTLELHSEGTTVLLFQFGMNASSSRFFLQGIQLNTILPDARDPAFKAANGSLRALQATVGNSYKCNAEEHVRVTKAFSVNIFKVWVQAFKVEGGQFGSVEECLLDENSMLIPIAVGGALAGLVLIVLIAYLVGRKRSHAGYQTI
Procedure, shortened: as §1

[5] = tested on: phosphorylation of the mTOR substrate p70S6K in HeLa cells; assay: P70S6K and phospho-P70S6K immunoblotting; format: cell-based; details: 1a 20 μM, 2a 40 μM, compared to rapamycin 1 μM
Procedure, shortened: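 Same HeLa immunoblot workflow as for LC3, with test compound at 40 μM and 1% BSA for blocking. Probed for phospho-p70S6K and β-actin (anti-rabbit HRP secondary), then stripped and reprobed for total p70S6K; densitometry in ImageJ.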

[6] = tested on: LC3-II levels in HeLa cells; assay: LC3 immunoblotting; format: cell-based; details: 4 h, 1a 20 μM, 2a 40 μM, further increase with BafA1 100 nM
[7] = tested on: i3Neurons; assay: Cell viability assay in i3Neurons; format: cell-based, human; details: 72 h from DIV 7; DS1040 20 μM, RH1096 40 μM, RH1103 40 μM, RH1115 15 μM
Procedure, shortened: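 Viability check: DIV 10 i3Neurons on coated coverslips exposed 72 h (0.1% DMSO vehicle), fixed, immunostained for Tau and LAMP1. 5–6 random high-magnification fields per sample; neurons per unit area counted. Tau staining used to confirm normal morphology and neurite integrity. Mean ± SEM, three independent experiments.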

[8] = tested on: HeLa cells; assay: Cell viability assay by nuclear count; format: cell-based; details: 4 h, relative to DMSO
[9] = tested on: LAMP1; assay: LAMP1 expression immunoblotting in HeLa cells; format: cell-based; details: 50 μM, 24 h, vs control
Procedure, shortened: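 HeLa seeded at 300,000 cells/mL in 6-well plates; 0.1% DMSO or test compound 50 μM. Lysates cleared 12,000 rpm, 30 min, 4 °C; 10% SDS-PAGE, PVDF transfer; 5% blocker in TBS-T; primary antibody overnight 4 °C, HRP secondary 1 h RT; chemiluminescent detection; band quantification in ImageJ.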

[10] = tested on: i3Neurons; assay: Analysis of lysosomal; format: cell-based, human; details: 15 μM, 72 h, vs DMSO
Procedure, shortened: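 DIV 10 i3Neurons on poly-L-ornithine/laminin-coated glass coverslips; 72 h exposure, 0.1% DMSO vehicle; fixed, LAMP1-immunostained, imaged by high-resolution confocal. Soma outlined, thresholded, ImageJ particle analysis (minimum 0.002 μm²) giving vesicle mean size, intensity and count per neuron. Three independent experiments, 20–25 neurons per treatment; mean ± SEM.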

CO/C1=C\C(C)=C\[C@@H](C)[C@@H](O)[C@@H](C)C/C(C)=C/C=C/[C@H](OC)[C@@H]([C@@H](C)[C@@H](O)[C@H](C)[C@@]2(O)C[C@@H](O)[C@H](C)[C@@H](C(C)C)O2)OC1=O [BafA1, bafilomycin A1, reference compound]
percentage of autolysosomes ([1]; BafA1 100 nM 24 h, compared with RH1115 or DMSO): far less | number of autophagosomes per neuronal cell body ([1]; RH1115 15 μM 72 h, BafA1 100 nM 24 h): massively increased

O=C(CCCCC1SCC2NC(=O)NC21)NCCOCCOCCOCCn1nncc1CCCC(=O)OCC1CN(Cc2ccccc2)CC12CCN(CC1CCCCC1)CC2 (stereo not shown) [Biotin-RH1115, (2-Benzyl-8-(cyclohexylmethyl)-2,8-diazaspiro[4.5]decan-4-yl)methyl 4-(1-(13-Oxo-17-(2-oxohexahydro-1H-thieno[3,4-d]imidazol-4-yl)-3,6,9-trioxa-12-azaheptadecyl)-1H-1,2,3-triazol-5-yl)butanoate]
EC50 ([2]; Homo sapiens, HeLa, 4 h, read-out: EC50 in the eGFP-LC3 puncta formation assay): 46.2 µM | Lamin A/C capture in pulldown eluent (western blot) [3]: highly enriched | glycosylated LAMP1 capture in pulldown eluent (western blot) [4]: pulled down and concentrated in the eluent

CCCn1cc(CN2CCc3nc(N4CCN(C)CC4)[nH]c(=O)c3CC2)c2ccccc21 [Compound 1a, 2-(4-Methylpiperazin-1-yl)-7-((1-propyl-1H-indol-3-yl)methyl)-3,5,6,7,8,9-hexahydro-4H-pyrimido[4,5-d]azepin-4-one]
phosphorylation of p70S6K (mTOR dependence of autophagy activation) [5]: mTOR-independent manner | LC3-II levels by western blot [6]: significant increase | cytotoxicity in i3Neurons (cell density at end of treatment) [7]: no overt cytotoxicity

CCCn1cc(CN2CCc3nc(-c4ccccc4)[nH]c(=O)c3CC2)c2ccccc21 [Compound 1c, 2-Phenyl-7-((1-propyl-1H-indol-3-yl)methyl)-3,5,6,7,8,9-hexahydro-4H-pyrimido[4,5-d]azepin-4-one]
cytotoxicity (percent viability by nuclear count) [8]: increase in cell death at concentrations that are close to the concentrations that induced autophagy

OCC1CN(Cc2ccccc2)CC12CCN(Cc1ccccn1)CC2 (stereo not shown) [Compound 2a, (2-Benzyl-8-(pyridin-2-ylmethyl)-2,8-diazaspiro[4.5]decan-4-yl)methanol]
phosphorylation of p70S6K (mTOR dependence of autophagy activation) [5]: mTOR-independent manner | LC3-II levels by western blot [6]: significant increase | cytotoxicity in i3Neurons (cell density at end of treatment) [7]: no overt cytotoxicity

OCC1CN(Cc2ccccc2)CC12CCN(Cc1ccccc1)CC2 (stereo not shown) [Compound 2b, (2,8-Dibenzyl-2,8-diazaspiro[4.5]decan-4-yl)methanol]
fold increase in potency compared to RH1096 (eGFP-LC3 puncta formation) ([2]; relative to RH1096): 3 fold | cytotoxicity in i3Neurons (cell density at end of treatment) [7]: no overt cytotoxicity

OCC1CN(Cc2ccccc2)CC12CCN(CC1CCCCC1)CC2 (stereo not shown) [Compound 2c, (2-Benzyl-8-(cyclohexylmethyl)-2,8-diazaspiro[4.5]decan-4-yl)methanol]
ratio of glycosylated/non-glycosylated LAMP1 [9]: significant increase | intensity of LAMP1 vesicles [10]: increased | mean size of LAMP1 vesicles [10]: increased | fold increase in potency compared to RH1096 (eGFP-LC3 puncta formation) ([2]; relative to RH1096): 6 fold | autolysosome size relative to DMSO-treated condition ([1]; 15 μM, 72 h): ~3 times | total RFP intensity per autolysosome vesicle ([1]; 15 μM, 72 h, vs DMSO): increased | cytotoxicity in i3Neurons (cell density at end of treatment) [7]: no overt cytotoxicity

OCC1CN(Cc2ccccc2)CC12CCN(Cc1ccncc1)CC2 (stereo not shown) [Compound 2d, (2-Benzyl-8-(pyridin-4-ylmethyl)-2,8-diazaspiro[4.5]decan-4-yl)methanol]
fold decrease in potency compared to RH1096 (eGFP-LC3 puncta formation) ([2]; relative to RH1096): 2 fold
